# Measured values published in ChEMBL document CHEMBL1129566 (J Med Chem, 1996).
# What was measured:
# Staphylococcus aureus [1] = test: In vitro minimum inhibitory concentration required to produce antibacterial activity against Staphylococcus aureus 743 MRSA; format: functional
# Summary of the method: (§1)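 Two-fold agar dilution on Mueller-Hinton agar. Overnight broth cultures diluted in fresh broth to […]; 10⁴ CFU/spot applied by inoculating apparatus onto plates with graded drug concentrations. Incubated 18 h at 37 °C; MIC taken as the lowest concentration giving complete growth inhibition.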
# Enterococcus faecalis = test: In vitro minimum inhibitory concentration required to produce antibacterial activity against Enterococcus faecalis ATCC 29212; format: functional; summary of the method: as §1
# Escherichia coli [2] = test: In vitro minimum inhibitory concentration required to produce antibacterial activity against Escherichia coli 25922; format: functional; summary of the method: as §1
# Enterobacter cloacae = test: In vitro minimum inhibitory concentration required to produce antibacterial activity against Enterobacter cloacae 908SSI; format: functional; summary of the method: as §1
# Staphylococcus aureus [3] = test: In vitro minimum inhibitory concentration required to produce antibacterial activity against Staphylococcus aureus 887MSSA; format: functional; summary of the method: as §1
# Pseudomonas aeruginosa [4] = test: (§2) In vitro minimum inhibitory concentration required to produce antibacterial activity against Pseudomonas aeruginosa ATCC 27853; format: functional
# Summary of the method: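 Two-fold agar dilution on Mueller-Hinton agar. Overnight broth cultures diluted in fresh broth, inoculum 10⁴ CFU/spot applied by inoculating apparatus to plates with graded drug concentrations. Plates incubated 18 h at 37 °C. MIC taken as lowest concentration completely inhibiting growth.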
# Citrobacter freundii = test: In vitro minimum inhibitory concentration required to produce antibacterial activity against Citrobacter freundii 902; format: functional; summary of the method: as §1
# Streptococcus pneumoniae [5] = test: In vitro minimum inhibitory concentration required to produce antibacterial activity against Streptococcus pneumoniae 1/37(pen r); format: functional; summary of the method: as §1
# Streptococcus pneumoniae [6] = test: Minimum inhibitory concentration for antibacterial activity against Streptococcus pneumoniae Q19 (pen s); format: functional; summary of the method: as §1
# Pseudomonas aeruginosa [7] = test: as §2; format: functional; summary of the method: as §1; remark: listed apart in the source
# [8] = biological target: Beta-lactamase (Bacillus licheniformis) (UniProt P00808); test: Rate of hydrolysis in 0.1 M sodium phosphate buffer at pH=7.0 by Beta lactamase (Bacillus licheniformis 749/C)
# Beta-lactamase (Bacillus licheniformis), sequence (P00808 whole entry): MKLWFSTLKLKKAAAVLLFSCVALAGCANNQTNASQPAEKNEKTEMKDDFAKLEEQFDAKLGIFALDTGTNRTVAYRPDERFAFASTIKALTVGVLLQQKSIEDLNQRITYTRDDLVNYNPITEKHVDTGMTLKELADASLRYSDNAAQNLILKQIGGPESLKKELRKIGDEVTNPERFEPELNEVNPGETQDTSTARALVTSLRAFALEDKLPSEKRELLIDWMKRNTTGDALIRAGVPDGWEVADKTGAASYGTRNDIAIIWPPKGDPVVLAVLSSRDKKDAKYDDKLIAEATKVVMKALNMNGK
# Summary of the method: (§3)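 β-Lactamases purified to homogeneity; hydrolysis rate of the cephalosporin substrate measured in 0.1 M sodium phosphate buffer, pH 7.0, by standard methods.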
# Enterococcus durans = test: Inhibitory concentration against purified beta-Lactam resistant PBP5 from Enterococcus durans; format: functional
# Summary of the method: (§4)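 PBPs purified to homogeneity. IC50 measured by competition with fluorescent dansyl-penicillin or a coumarin analogue probe. Protein-bound fluorescence determined after TCA precipitation, filtration on glass fibre filters and drying, read on a fluorimeter.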
# [9] = biological target: T1, Beta-lactamase SHV-1 (Escherichia coli) (UniProt P0AD63); test: Rate of hydrolysis in 0.1 M sodium phosphate buffer at pH=7.0 by Beta lactamase (SHV-4); summary of the method: as §3
# T1 sequence (whole entry): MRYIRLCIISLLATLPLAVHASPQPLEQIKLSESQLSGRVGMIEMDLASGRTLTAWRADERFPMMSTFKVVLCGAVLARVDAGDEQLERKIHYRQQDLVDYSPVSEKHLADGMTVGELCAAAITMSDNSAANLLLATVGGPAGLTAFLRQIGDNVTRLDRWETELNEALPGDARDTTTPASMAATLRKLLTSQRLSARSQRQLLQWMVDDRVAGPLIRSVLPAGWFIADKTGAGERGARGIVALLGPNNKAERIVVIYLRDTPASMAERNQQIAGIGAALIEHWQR
# Escherichia coli [10] = test: Inhibitory concentration against purified penicillin-binding protein(PBP) 1bgamma of Escherichia coli; format: functional
# Summary of the method: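 PBP purified to homogeneity. IC50 from competition with dansyl-penicillin or a coumarin analogue; protein-bound fluorescence recovered by TCA precipitation and glass-fibre filtration, then read by fluorimetry after drying.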
# Streptococcus pneumoniae [11] = test: Inhibitory concentration against purified cephalosporin-resistant PBP2x.604 from Streptococcus pneumoniae; format: functional; summary of the method: as §4
# [12] = biological target: T1, Beta-lactamase SHV-1 (Escherichia coli); test: Rate of hydrolysis in 0.1 M sodium phosphate buffer at pH=7.0 by Beta lactamase (SHV-2); summary of the method: as §3
# Streptococcus pneumoniae [13] = test: Inhibitory concentration against purified cephalosporin-resistant PBP2x.505 from Streptococcus pneumoniae; format: functional; summary of the method: as §4
# [14] = biological target: Beta-lactamase TEM (Escherichia coli) (UniProt P62593); test: Rate of hydrolysis in 0.1 M sodium phosphate buffer at pH=7.0 by Beta lactamase (TEM-3); summary of the method: as §3
# Beta-lactamase TEM (Escherichia coli), sequence (P62593 whole entry): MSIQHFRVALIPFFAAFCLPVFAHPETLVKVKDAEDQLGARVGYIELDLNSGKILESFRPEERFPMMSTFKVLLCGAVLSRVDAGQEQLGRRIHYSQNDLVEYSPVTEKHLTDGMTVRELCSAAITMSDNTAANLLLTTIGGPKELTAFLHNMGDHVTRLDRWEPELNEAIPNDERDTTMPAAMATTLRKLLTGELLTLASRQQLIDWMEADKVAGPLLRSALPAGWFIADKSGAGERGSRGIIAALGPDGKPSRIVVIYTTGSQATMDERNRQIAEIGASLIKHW
# [15] = biological target: Beta-lactamase TEM (Escherichia coli) (UniProt P62593); test: Rate of hydrolysis in 0.1 M sodium phosphate buffer at pH=7.0 by Beta lactamase (TEM-4); summary of the method: as §3
# [16] = tested on: Staphylococcus epidermidis; test: Inhibitory concentration against purified beta-Lactam-resistant PBP2 from Staphylococcus epidermidis; format: functional; summary of the method: as §4
# Streptococcus pneumoniae [17] = test: Inhibitory concentration against purified PBP2x from Streptococcus pneumoniae; format: functional; summary of the method: as §4
# [18] = biological target: Beta-lactamase (Proteus vulgaris) (UniProt P52664); test: Rate of hydrolysis in 0.1 M sodium phosphate buffer at pH=7.0 by Beta lactamase (Proteus vulgaris 1028)
# Beta-lactamase (Proteus vulgaris), sequence (P52664 whole entry, looked up): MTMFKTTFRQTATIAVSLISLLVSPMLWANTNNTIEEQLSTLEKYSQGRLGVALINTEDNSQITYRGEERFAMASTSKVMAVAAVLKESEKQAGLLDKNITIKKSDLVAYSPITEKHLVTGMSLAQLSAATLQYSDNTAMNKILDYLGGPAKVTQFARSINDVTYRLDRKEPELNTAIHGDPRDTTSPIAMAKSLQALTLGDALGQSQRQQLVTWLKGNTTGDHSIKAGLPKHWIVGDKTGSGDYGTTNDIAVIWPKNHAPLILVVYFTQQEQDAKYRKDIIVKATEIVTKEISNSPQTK
Compound,MIC (Staphylococcus aureus [1]),MIC (Enterococcus faecalis),MIC (Escherichia coli [2]),MIC (Enterobacter cloacae),MIC (Staphylococcus aureus [3]),MIC (Citrobacter freundii),MIC (Streptococcus pneumoniae [5]),MIC (Streptococcus pneumoniae [6]),MIC (Pseudomonas aeruginosa [7]),also measured
CC(C)(O/N=C(\C(=O)N[C@@H]1C(=O)N2C(C(=O)[O-])=C(C[n+]3ccccc3)CS[C@H]12)c1csc(N)n1)C(=O)O [CEFTAZIDIME],> 32 mg/L,> 32 mg/L,0.25 mg/L,1 mg/L,8 mg/L,0.5 mg/L,16 mg/L,0.25 mg/L,,MIC (Pseudomonas aeruginosa [4]): 1 mg/L
Nc1nc(/C(=N/O)C(=O)N[C@@H]2C(=O)N3C(C(=O)O)=C(/C=C4\CCN(CC(F)(F)F)C4=O)CS[C@H]23)cs1 [RO 25-6833],8 mg/L,1 mg/L,≤ 0.06 mg/L,0.5 mg/L,1 mg/L,0.25 mg/L,1 mg/L,0.06 mg/L,16 mg/L,Activity (M min-1 (M of enzyme)-1) [8]: 906; IC50 (Enterococcus durans): 8 µM; Activity (M min-1 (M of enzyme)-1) [9]: 1390; IC50 (Escherichia coli [10]): 30 µM; IC50 (Streptococcus pneumoniae [11]): 0.87 µM; Activity (M min-1 (M of enzyme)-1) [12]: 1580; IC50 (Streptococcus pneumoniae [13]): 0.36 µM; Activity (M min-1 (M of enzyme)-1) [14]: 14; Activity (M min-1 (M of enzyme)-1) [15]: 305; IC50 [16]: 25 µM; IC50 (Streptococcus pneumoniae [17]): 0.3 µM; Activity (M min-1 (M of enzyme)-1) [18]: 461
Nc1nc(/C(=N/O)C(=O)N[C@@H]2C(=O)N3C(C(=O)O)=C(/C=C4/CN(c5ccccc5)C4=O)CS[C@H]23)cs1,2 mg/L,0.5 mg/L,2 mg/L,4 mg/L,0.12 mg/L,4 mg/L,2 mg/L,0.12 mg/L,16 mg/L,
C[C@@H](O)[C@H]1C(=O)N2C(C(=O)O)=C(SCCNC=N)C[C@H]12 [IMIPENEM ANHYDROUS],,,,,,,,,,IC50 (Enterococcus durans): > 1000 µM; IC50 (Escherichia coli [10]): 0.01 µM; IC50 (Streptococcus pneumoniae [11]): 5.3 µM; IC50 (Streptococcus pneumoniae [13]): 0.5 µM; IC50 [16]: > 1000 µM; IC50 (Streptococcus pneumoniae [17]): 0.5 µM
Nc1nc(/C(=N/O)C(=O)N[C@@H]2C(=O)N3C(C(=O)O)=C(/C=C4\CN(c5ccccc5)C4=O)CS[C@H]23)cs1,8 mg/L,0.25 mg/L,1 mg/L,2 mg/L,0.5 mg/L,1 mg/L,4 mg/L,0.5 mg/L,16 mg/L,
C=CC1=C(C(=O)O)N2C(=O)[C@@H](NC(=O)/C(=N\O)c3csc(N)n3)[C@H]2SC1,16 mg/L,16 mg/L,0.25 mg/L,16 mg/L,0.5 mg/L,8 mg/L,4 mg/L,0.25 mg/L,> 32 mg/L,

# Second part, led by results:
MIC (Staphylococcus aureus [1]),MIC (Enterococcus faecalis),MIC (Escherichia coli [2]),MIC (Enterobacter cloacae),MIC (Staphylococcus aureus [3]),MIC (Citrobacter freundii),MIC (Streptococcus pneumoniae [5]),MIC (Streptococcus pneumoniae [6]),MIC (Pseudomonas aeruginosa [7]),Compound,also measured
8 mg/L,0.5 mg/L,≤ 0.12 mg/L,≤ 0.12 mg/L,1 mg/L,≤ 0.12 mg/L,2 mg/L,0.12 mg/L,16 mg/L,Nc1nc(/C(=N/O)C(=O)N[C@@H]2C(=O)N3C(C(=O)O)=C(/C=C4\CCN(c5cccnc5)C4=O)CS[C@H]23)cs1,
32 mg/L,16 mg/L,0.25 mg/L,16 mg/L,8 mg/L,2 mg/L,2 mg/L,0.12 mg/L,> 32 mg/L,Nc1nc(/C(=N/O)C(=O)N[C@@H]2C(=O)N3C(C(=O)O)=C(/C=C4\CCN(Cc5nn[nH]n5)C4=O)CS[C@H]23)cs1,
8 mg/L,> 32 mg/L,0.25 mg/L,1 mg/L,8 mg/L,0.25 mg/L,0.5 mg/L,≤ 0.03 mg/L,8 mg/L,CO/N=C(\C(=O)N[C@@H]1C(=O)N2C(C(=O)O)=C(/C=C3\CCN(CC(F)(F)F)C3=O)CS[C@H]12)c1csc(N)n1,
